Only some compounds are listed: those with a hit (about 2.5% of all), similar ones and a draw of the others.
SENP8 block-1: SENP8 (human) protease inhibition; Q96LD8; recombinant SENP8, Nedd8 substrate fluorescence; inhibition, % at 20 µM; hit rate 0.64% among 360,000; AID 602440; in the data active means inhibition mostly above about 40%, no sharp cut-off; inactive means mostly below about 27%
SENP1 FRET inh: SENP1 (human) catalytic domain inhibition; Q9P0U3; recombinant SENP1 catalytic domain, CyPet-SUMO1-YPet FRET cleavage; inhibition, % at 10 µM; hit rate 0.21% among 360,000;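 active means inhibition at least 30% at 10 µM, raw YFP signal under a set limit, fluorescence ratio 0.5 to 1.5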
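Material: hSENP1 catalytic domain, recombinant; medium: Tris pH 8 with BME, BSA, NP40 and catalase; compound: single concentration of 10 µM compound, 0.5% DMSO final; technique: FRET read of cyan and yellow fluorescence; timing: 50 min enzyme reaction, room temperature, light-protected; reagent: SFCypet-SUMO1-SFYpet substrate at 25 nM; control set: no-enzyme low, enzyme-DMSO high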
SENP6 inh: inhibitors of human SENP6 protease; Q9GZR1; Recombinant SENP6 catalytic domain, aminoluciferin luminescence; inhibition, % at 10 µM; hit rate 1.8% among 330,000; AID 2599;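 active means inhibition above about 50% at the single tested dose, limit read from the data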
Target sequence (Q9GZR1 628-1112 limits assumed): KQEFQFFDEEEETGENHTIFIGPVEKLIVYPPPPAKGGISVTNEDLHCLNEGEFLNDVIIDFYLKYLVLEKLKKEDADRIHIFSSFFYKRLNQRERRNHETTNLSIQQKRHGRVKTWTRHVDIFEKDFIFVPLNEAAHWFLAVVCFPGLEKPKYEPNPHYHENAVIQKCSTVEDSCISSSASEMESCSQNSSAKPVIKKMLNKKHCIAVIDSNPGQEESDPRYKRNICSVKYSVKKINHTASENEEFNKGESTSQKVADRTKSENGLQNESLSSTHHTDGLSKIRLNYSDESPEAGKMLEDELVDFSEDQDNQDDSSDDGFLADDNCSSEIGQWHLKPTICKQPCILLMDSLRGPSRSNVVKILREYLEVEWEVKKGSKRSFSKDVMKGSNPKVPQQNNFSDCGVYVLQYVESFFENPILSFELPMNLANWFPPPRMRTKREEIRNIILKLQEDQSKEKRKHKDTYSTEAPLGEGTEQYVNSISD
SENP8 block-2: SENP8 protease inhibition; Q96LD8; AID 2540; purified SENP8, Z-RLRGG-aminoluciferin cleavage, luminescence; inhibition, % at 10 µM; hit rate 1.2% among 330,000; in the data active means inhibition above about 50%
SENP7 inh: inhibitors of human SENP7 protease. inhibition, % at 5 µM. hit rate 1.5% among 330,000. recombinant SENP7, Z-RLRGG-aminoluciferin luminescence, 40 min;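 active means inhibition above about 50% at the single test dose, limit read from the data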
SENP8 conf: human SENP8 inhibition, confirmed; shares compounds with SENP7 inh; Recombinant SENP8, Z-RLRGG-aminoluciferin luminescence, 60 min; inhibition, % at 12.5 µM; hit rate 40% among 6,200;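 active means mean inhibition across replicates above about 50%, limit read from the data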
SENP6 confirm: human SENP6 inhibition, confirmed; shares compounds with SENP7 inh; recombinant SENP6, Z-RLRGG-aminoluciferin luminescence; inhibition, % at 12.5 µM; hit rate 58% among 6,200
SENP7 conf: human SENP7 inhibition, confirmed; inhibition, % at 12.5 µM; recombinant SENP7, Z-RLRGG-aminoluciferin luminescence, 40 min; hit rate 69% among 6,200; AID 488917; shares compounds with SENP7 inh
Casp3 SENP sel: selectivity test for SENP inhibitors: human caspase-3 inhibition | purified caspase-3, Z-DEVD-aminoluciferin luminescence, 60 min | inhibition, % at 12.5 µM | shares compounds with SENP7 inh | AID 488918 | hit rate 60% among 6,200;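 active means mean inhibition above about 50%, limit read from the data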
Target sequence (P42574 28-227 limits assumed): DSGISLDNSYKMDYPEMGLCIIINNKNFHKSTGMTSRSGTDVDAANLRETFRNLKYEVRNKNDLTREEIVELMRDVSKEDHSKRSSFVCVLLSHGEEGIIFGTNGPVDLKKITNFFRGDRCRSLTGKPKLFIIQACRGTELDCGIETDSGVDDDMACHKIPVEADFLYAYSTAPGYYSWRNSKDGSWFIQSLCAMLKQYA
SENP luc ctr: counter-screen for SENP inhibitors: luminescence interference. shares compounds with SENP7 inh. Pre-incubated SENP8/Z-RLRGG-aminoluciferin, luciferase luminescence interference. inhibition, % at 12.5 µM. hit rate 39% among 6,200;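 active means mean inhibition above about 50% when retested at one dose, limit read from the data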
A number is an active result; n = inactive; x = no result shown.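 How the source made its calls, unless noted: active means mean inhibition above about 50% in the one-dose retest (limit read from the data); inactive means the rest.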

SMILES | SENP8 block-1 | SENP1 FRET inh | SENP6 inh | SENP8 block-2 | SENP7 inh | SENP8 conf | SENP6 confirm | SENP7 conf | Casp3 SENP sel | SENP luc ctr
CCOc1ccc(NC(=O)Cc2ccccc2)c([N+](=O)[O-])c1 | n | n | n | n | n | x | x | x | x | x
COc1ccc(OC)c(CCNC(=O)c2ccc3c(c2)N(Cc2ccc(F)cc2)CCS3)c1 | n | n | n | n | n | x | x | x | x | x
CC(=O)c1ccc(N=Nc2c(C)[nH][nH]c2=O)cc1 | 55.5 | n | 55.1 | n | 79.0 | 55.6 | 57.1 | 76.5 | 88.2 | n
CCOC(=O)C1CCN(C(=O)Cn2nc(C)n3c(cc4cc(F)ccc43)c2=O)CC1 | n | n | n | n | n | x | x | x | x | x
Cc1nc2ccc(C(=O)NCCc3c[nH]c4ccccc34)cn2c1N(C)C(=O)CCc1ccccc1 | n | n | x | x | x | x | x | x | x | x
O=C(Nc1ccc2c(c1)CCC2)c1ccccc1F | n | n | 92 | 70 | 80 | n | 86 | 99 | 85 | 85
CCC(COC)NCc1cn(-c2ccc(OC)cc2)nc1-c1cccc(F)c1 (stereo unspecified) | n | n | n | n | n | x | x | x | x | x
Cc1[nH]n(-c2ccccc2)c(=O)c1N=Nc1ccccc1 | n | n | n | n | n | x | x | x | x | x
c1ccc(-c2ccc(-c3nc(-c4cccnc4)no3)cc2)cc1 | n | n | 97 | 90 | 99 | 70 | 71 | 80 | 88 | n
COc1ccccc1C(=O)NCc1ccccn1 | n | n | n | n | n | x | x | x | x | x
Cc1c(C(=O)Nc2ccccc2)cnn1-c1ccccc1 | n | n | n | n | n | x | x | x | x | x
NC(Cc1ccc(C(F)(F)F)cc1)c1csc(Nc2ccc(S(N)(=O)=O)cc2)n1 (stereo unspecified) | n | n | x | x | x | x | x | x | x | x
O=C(/C=C/Nc1ccccc1)c1ccccc1 | n | n | 100 | 93 | 96 | 90 | 96 | 101 | 96 | 54
Cc1cccc(/C=C\c2nc3ccccc3c(=O)[nH]2)c1 | n | n | 89 | 80 | 99 | 55 | n | 54 | 74 | n
CC1=C(C(=O)N(C(C)C)C(C)C)CC(CC(=O)NCc2cccs2)C(=O)N1Cc1ccccc1 (stereo unspecified) | n | n | x | x | x | x | x | x | x | x
O=C(COC(=O)c1cccc(NC(=O)c2ccco2)c1)c1ccc(Br)cc1 | n | n | 70 | n | 72 | n | 61 | 78 | n | n
O=C(Nc1ccc2sccc2c1)c1ccc(Cl)s1 | n | n | 71 | n | 86 | n | n | 88 | 50 | n
O=c1[nH]c2ccccc2cc1-c1noc(-c2cccnc2)n1 | n | n | n | n | n | x | x | x | x | x
Cc1ccc(C(=O)/C=C/Nc2ccccn2)cc1 | n | n | 95 | 93 | 97 | 94 | 98 | 102 | 96 | 62
Cc1cc(C)c(C)c(S(=O)(=O)N2CCN(CC(=O)c3c(N)n(Cc4ccccc4)c(=O)n(C)c3=O)CC2)c1C | n | n | n | n | n | x | x | x | x | x
CCc1ccccc1NC(=O)CN(C)C(=O)COC(=O)c1ccccc1Cl | n | n | n | n | n | x | x | x | x | x
O=C(Nc1ncc([N+](=O)[O-])s1)c1ccco1 | n | n | 91.6 | 91.5 | 92.1 | 93.1 | 93.2 | 101.5 | 97.6 | 66.1
COC(=O)c1ccc(OCC(=O)c2ccc(O)cc2O)cc1 | n | n | n | n | n | x | x | x | x | x
COc1ccc(OC)c(CCNC(=O)CN2C(=O)COc3ccc(S(=O)(=O)N4CCOCC4)cc32)c1 | n | n | n | n | n | x | x | x | x | x
C/C(CCC(C)C)=N\Nc1ccc(S(N)(=O)=O)cc1[N+](=O)[O-] | n | n | n | n | n | x | x | x | x | x
SMILES | SENP8 block-1 | SENP1 FRET inh | SENP6 inh | SENP8 block-2 | SENP7 inh | SENP8 conf | SENP6 confirm | SENP7 conf | Casp3 SENP sel | SENP luc ctr
COc1ccc2nc(NC(=O)c3cnccn3)sc2c1 | n | n | n | n | 76 | n | n | 82 | 80 | n
CC(CN1CCCC1)OC(=O)c1ccc(Br)cc1 (stereo unspecified) | n | n | n | n | n | x | x | x | x | x
O=C(O)CCc1ccc(-c2ccc(Cl)cc2)o1 | n | n | 73 | n | n | 68 | 61 | 88 | 66 | 81
COc1cccc2cc(-c3nc4ccccc4[nH]3)c(=O)oc12 | n | n | n | n | 59.0 | n | n | n | n | n
CN(c1ccccc1)S(=O)(=O)c1cccc(C(=O)Nc2ccc3c(c2)CCC3)c1 | n | n | n | n | n | x | x | x | x | x
CCOC(=O)N1CCC(N2CCCC(C(=O)c3ccc4cc(OC)ccc4c3)C2)CC1 (stereo unspecified) | n | n | n | n | n | x | x | x | x | x
COc1ccc2c(c1)CC/C(=C\Nc1ccc3c(c1)OCO3)C2=O | n | n | 61 | 61 | 54 | n | 60 | n | n | n
O=C1/C(=C/Nc2ccc3c(c2)OCO3)CCc2ccccc21 | n | n | 97 | 98 | 98 | n | 101 | 104 | 98 | 85
COc1ccc(C(=O)Oc2ccc(/C=N/O)cc2)cc1 | n | n | 79 | 53 | 61 | 67 | 67 | 90 | 73 | n
COc1ccc(Cl)cc1-c1noc([C@@H]2O[C@H](CO)[C@@H](O)[C@H]2O)n1 | n | n | x | x | x | x | x | x | x | x
O=C(O)c1cc(NC(=O)c2ccc3c(c2)C(=O)N(Cc2cccnc2)C3=O)cc(C(=O)O)c1 | n | n | n | n | n | x | x | x | x | x
CCC(=O)Nc1ccc2c(c1)C(=O)c1ccccc1C2=O | n | n | n | n | n | x | x | x | x | x
Cc1nn(C(=O)c2cccs2)c(N)c1-c1ccccc1 | n | n | n | n | n | x | x | x | x | x
COc1ccc(S(=O)(=O)N2CCOCC2)cc1NC(=O)COC(=O)c1ccc([N+](=O)[O-])s1 | n | n | 53.3 | 67.3 | n | n | 82.6 | n | n | n
CCOc1ccc2nc(NC(=O)c3ccccn3)sc2c1 | n | n | 97 | 94 | 98 | n | 78 | 85 | 87 | n
COc1ccc(CNS(=O)(=O)c2cc3c4c(c2)C(C)C(=O)N4CCC3)cc1 (stereo unspecified) | n | n | n | n | n | x | x | x | x | x
O=C(COC(=O)c1ccc(O)cc1)Nc1ccccc1[N+](=O)[O-] | n | n | 56.8 | n | n | n | n | 69.5 | 52.3 | n
CC(=O)c1ccc(N=Nc2ccc(N)cc2)cc1 | 46.1 | n | 74.6 | n | 78.4 | 59.7 | 61.5 | 87.5 | 61.6 | n
Cc1cc(O)c2c(c1)C(=O)c1cc(O)cc(O)c1C2=O | n | n | 97 | 94 | 80 | 96 | 98 | 102 | 94 | 81
COc1cccc(CN2CCN(C(=O)c3oc4c(F)cccc4c3C)CC2=O)c1 | n | n | 87 | n | n | n | n | n | n | n
Cn1c(/C(C#N)=C(\O)c2ccc(Cl)s2)nc2ccccc21 | n | n | n | n | n | x | x | x | x | x

Screening results (PubChem BioAssay)
